Legend:
[1] = target: T1, ATP-dependent translocase ABCB1 (Homo sapiens, UniProt P08183); test: Reversal of MDR1-mediated doxorubicin resistance in multidrug resistant human NCI-H460 cells assessed as combination index at 5 uM after 72 hrs by SRB assay; conditions: nci-h460, 72 h
[2] = target: T1, ATP-dependent translocase ABCB1; test: Reversal of MDR1-mediated paclitaxel resistance in multidrug resistant human NCI-H460 cells assessed as combination index at 1 uM after 72 hrs by SRB assay; assay type: cell-based; conditions: nci-h460, 72 h
Method in brief: (§1)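 Resistant NCI-H460/R cells received 1, 2.5 or 5 μM compound simultaneously with 0.0055 μM paclitaxel for 72 h. Growth was read by SRB assay. Relative reversion = IC50 of paclitaxel / IC50 of the combination. Interaction was scored by the combination index method (median effect, multiple drug effect equation).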

[3] = target: T1, ATP-dependent translocase ABCB1; test: Reversal of MDR1-mediated paclitaxel resistance in multidrug resistant human NCI-H460 cells assessed as combination index at 2.5 uM after 72 hrs by SRB assay; assay type: cell-based; conditions: nci-h460, 72 h
Method in brief: as §1

[4] = target: T1, ATP-dependent translocase ABCB1; test: Reversal of MDR1-mediated paclitaxel resistance in multidrug resistant human NCI-H460 cells assessed as combination index at 5 uM after 72 hrs by SRB assay; assay type: cell-based; conditions: nci-h460, 72 h
Method in brief: as §1

NCI-H460 [5] = test: Anticancer activity against multidrug resistant human NCI-H460 cells after 72 hrs by SRB assay; assay type: functional, cell-based; conditions: NCI-H460, 72 h
Method in brief: (§2)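 Cells were seeded in 96-well plates and left overnight: NCI-H460 and DLD-1 at 2000 cells/well, U-87 MG and NCI-H460/R at 4000 cells/well. NCI-H460/R was selected from NCI-H460 and kept in 100 nM doxorubicin. Compound exposure lasted 72 h. Cellular protein was stained with sulforhodamine B, and IC50 was obtained by linear regression.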

NCI-H460 [6] = test: Anticancer activity against human NCI-H460 cells after 72 hrs by SRB assay; assay type: functional, cell-based; conditions: NCI-H460, 72 h
Method in brief: as §2

[7] = Anticancer activity against human U87MG cells after 72 hrs by SRB assay; assay type: functional, cell-based, U-87MG ATCC; conditions: U-87 MG
Method in brief: as §2

DLD-1 = test: Anticancer activity against human DLD1 cells after 72 hrs by SRB assay; assay type: functional, cell-based; conditions: DLD-1, 72 h
Method in brief: as §2

[8] = target: T1, ATP-dependent translocase ABCB1; test: Reversal of MDR1-mediated paclitaxel resistance in human NCI-H460 cells assessed as ratio of compound IC50 to IC50 of paclitaxel at 1 uM after 72 hrs by SRB assay; assay type: cell-based; conditions: nci-h460, 72 h
Method in brief: as §1

[9] = target: T1, ATP-dependent translocase ABCB1; test: Reversal of MDR1-mediated paclitaxel resistance in multidrug resistant human NCI-H460 cells assessed as Rho123 accumulation at 5 uM after 30 mins by FACScalibur flow cytometry relative to control; assay type: cell-based; conditions: nci-h460, 0.5 h
Method in brief: (§3)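 NCI-H460/R cells were grown to 80% confluence, trypsinized and resuspended in medium containing Rho123. They were treated with compound at 5 or 20 μM for 30 min at 37 °C in 5% CO2, and Rho123 fluorescence (FL2-H) was read by flow cytometry. FAR = FL2-H of treated MDR cells / FL2-H of untreated MDR control.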

[10] = target: T1, ATP-dependent translocase ABCB1; test: Reversal of MDR1-mediated paclitaxel resistance in multidrug resistant human NCI-H460 cells assessed as Rho123 accumulation at 20 uM after 30 mins by FACScalibur flow cytometry relative to control; assay type: cell-based; conditions: nci-h460, 0.5 h
Method in brief: as §3

[11] = target: T1, ATP-dependent translocase ABCB1; test: Reversal of MDR1-mediated paclitaxel resistance in human NCI-H460 cells assessed as ratio of compound IC50 to IC50 of paclitaxel at 2.5 uM after 72 hrs by SRB assay; assay type: cell-based; conditions: nci-h460, 72 h
Method in brief: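 Growth was read by SRB assay. Relative reversion = IC50 of paclitaxel / IC50 of the combination. Interaction was scored by the combination index method (median effect, multiple drug effect equation).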

[12] = target: T1, ATP-dependent translocase ABCB1; test: Reversal of MDR1-mediated doxorubicin resistance in human NCI-H460 cells assessed as ratio of compound IC50 to IC50 of paclitaxel at 5 uM after 72 hrs by SRB assay; assay type: cell-based; conditions: nci-h460, 72 h, in the assay text read “IC50 of doxorubicin” for “IC50 of paclitaxel”
Method in brief: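 NCI-H460/R cells received 5 μM compound simultaneously with 0.055 μM doxorubicin for 72 h, read by SRB. Relative reversion = IC50 of doxorubicin alone / IC50 of the combination. Values are the mean ± standard deviation of five independent experiments, with IC50 by linear regression.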

T1 sequence (P08183 whole entry): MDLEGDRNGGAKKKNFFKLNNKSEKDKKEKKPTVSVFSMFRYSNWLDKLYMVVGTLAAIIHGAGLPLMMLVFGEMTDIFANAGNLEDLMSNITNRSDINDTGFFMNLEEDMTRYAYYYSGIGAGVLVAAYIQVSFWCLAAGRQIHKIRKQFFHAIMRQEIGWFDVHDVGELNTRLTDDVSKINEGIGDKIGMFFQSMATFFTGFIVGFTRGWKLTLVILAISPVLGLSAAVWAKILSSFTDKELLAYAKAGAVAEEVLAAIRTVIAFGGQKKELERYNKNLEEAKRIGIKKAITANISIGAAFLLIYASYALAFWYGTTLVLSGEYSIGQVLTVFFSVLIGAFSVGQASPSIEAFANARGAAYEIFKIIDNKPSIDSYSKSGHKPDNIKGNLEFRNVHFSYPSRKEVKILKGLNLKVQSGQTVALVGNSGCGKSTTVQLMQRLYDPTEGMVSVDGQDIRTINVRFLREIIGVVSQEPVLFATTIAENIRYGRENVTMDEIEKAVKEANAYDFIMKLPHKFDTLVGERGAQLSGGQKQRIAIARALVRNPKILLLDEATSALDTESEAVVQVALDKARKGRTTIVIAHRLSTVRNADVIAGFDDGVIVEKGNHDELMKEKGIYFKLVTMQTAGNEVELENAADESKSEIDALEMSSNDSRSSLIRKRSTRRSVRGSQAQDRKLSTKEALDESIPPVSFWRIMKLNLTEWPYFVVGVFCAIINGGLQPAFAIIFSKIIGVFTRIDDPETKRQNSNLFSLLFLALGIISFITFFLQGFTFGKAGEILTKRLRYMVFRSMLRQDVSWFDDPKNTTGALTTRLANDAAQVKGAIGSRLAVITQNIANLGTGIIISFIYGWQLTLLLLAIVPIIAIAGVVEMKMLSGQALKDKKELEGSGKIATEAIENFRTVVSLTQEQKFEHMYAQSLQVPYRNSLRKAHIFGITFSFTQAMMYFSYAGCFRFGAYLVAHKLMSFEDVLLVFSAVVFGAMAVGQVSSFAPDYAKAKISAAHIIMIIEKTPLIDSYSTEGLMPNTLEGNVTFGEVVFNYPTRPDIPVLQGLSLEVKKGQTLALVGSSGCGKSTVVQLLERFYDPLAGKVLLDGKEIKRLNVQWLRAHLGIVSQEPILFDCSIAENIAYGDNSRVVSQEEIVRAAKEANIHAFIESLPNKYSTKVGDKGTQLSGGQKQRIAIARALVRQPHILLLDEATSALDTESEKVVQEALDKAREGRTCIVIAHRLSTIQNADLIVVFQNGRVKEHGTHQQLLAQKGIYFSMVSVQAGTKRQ

Row | Structure (SMILES) | fractional inhibitory concentration index (FICI) [1] | fractional inhibitory concentration index (FICI) [2] | fractional inhibitory concentration index (FICI) [3] | fractional inhibitory concentration index (FICI) [4] | IC50 (NCI-H460 [5]) | IC50 (NCI-H460 [6]) | IC50 (DLD-1) | Ratio [9] | Ratio [10] | IC30 (NCI-H460 [5]) | IC30 (NCI-H460 [6]) | IC30 [7] | IC50 [7] | IC30 (DLD-1) | Ratio IC50 [8] | Ratio IC50 [11] | Ratio IC50 [12]
1 | COc1ccc(CCN(C)CCCC(C#N)(c2ccc(OC)c(OC)c2)C(C)C)cc1OC (stereo not drawn) | < 0.5 | < 1 | < 0.5 | < 0.5 |  |  |  |  |  |  |  |  |  |  |  |  | 
2 | CC(=O)O[C@H]1C(=O)[C@@]2(C)[C@H]([C@H](OC(=O)c3ccccc3)[C@]3(O)C[C@H](OC(=O)[C@H](O)[C@@H](NC(=O)c4ccccc4)c4ccccc4)C(C)=C1C3(C)C)[C@]1(OC(C)=O)CO[C@@H]1C[C@@H]2O [PACLITAXEL] |  |  |  |  | 2.08 µM | 0.0094 µM | 0.039 µM |  |  | 0.44 µM | 0.0036 µM | 0.049 µM | 0.09 µM | 0.023 µM |  |  | 
3 | C=C1[C@@H](OC(=O)C(C)C)[C@@H](OC(=O)c2ccccc2)[C@@H](OC(C)=O)C(C)(C)/C=C/[C@@H](C)C(=O)[C@@]2(O)C[C@H](C)[C@H](OC(=O)CC)[C@@H]2[C@H]1OC(C)=O [EUPHODENDROPHANE E] |  |  |  |  | 49.8 µM | 21.9 µM | 37.9 µM |  |  | 15.2 µM | 8.3 µM | 14.1 µM | 73.1 µM | 13.7 µM |  |  | 
4 | CC1=C[C@@H]2[C@H](C1=O)[C@H](O)C(C)=C[C@H]1[C@@H]3C(C)(C)[C@]3(OC(=O)C(C)C)[C@H](OC(=O)c3ccccc3)[C@@H](C)[C@]21O [EUPHODENDRIANE A] |  |  |  |  | 26 µM | 14.3 µM | 27.4 µM |  |  | 15.7 µM | 7 µM | 33.2 µM | 60.1 µM | 13.3 µM |  |  | 
5 | CC(=O)OC/C1=C/[C@H]2[C@@H](OC(C)=O)[C@](C)(OC(C)=O)C[C@]2(OC(C)=O)C(=O)[C@H](C)/C=C/C(C)(C)[C@H](OC(=O)c2cccnc2)[C@H](OC(C)=O)[C@@H]1OC(=O)C(C)C [EUPHODENDROPHANE F] |  |  |  |  | 90.8 µM | 14.8 µM | 75.3 µM |  |  | 51.9 µM | 4.8 µM | 27.3 µM | 65.5 µM | 38.8 µM |  |  | 

More lines, main results first:

Row | fractional inhibitory concentration index (FICI) [1] | fractional inhibitory concentration index (FICI) [2] | fractional inhibitory concentration index (FICI) [3] | fractional inhibitory concentration index (FICI) [4] | IC50 (NCI-H460 [5]) | IC50 (NCI-H460 [6]) | IC50 (DLD-1) | Ratio [9] | Ratio [10] | Structure (SMILES) | IC30 (NCI-H460 [5]) | IC30 (NCI-H460 [6]) | IC30 [7] | IC50 [7] | IC30 (DLD-1) | Ratio IC50 [8] | Ratio IC50 [11] | Ratio IC50 [12]
6 | < 0.5 | < 1 | < 1 | < 0.5 | 17.2 µM | 16.2 µM | 22.1 µM | 1.9 | 3 | C=C1[C@@H](OC(=O)C(C)C)[C@@H](OC(C)=O)[C@@H](OC(=O)c2cccnc2)C(C)(C)/C=C/[C@@H](C)C(=O)[C@@]2(O)C[C@H](C)[C@H](OC(=O)C(C)C)[C@@H]2[C@H]1OC(C)=O [EUPHODENDROPHANE B] | 3.9 µM | 6.1 µM | 6.8 µM | 108 µM | 4.8 µM | 11 | 25 | 28
7 | < 0.5 | < 0.5 | < 1 | < 0.5 | 44.8 µM | 46.6 µM | 59.3 µM | 2.1 | 3.2 | C=C1[C@@H](OC(=O)C(C)C)[C@@H](OC(C)=O)[C@@H](OC(=O)c2cccnc2)C(C)(C)/C=C/[C@@H](C)C(=O)[C@@]2(O)C[C@H](C)[C@H](OC(=O)CC)[C@@H]2[C@H]1OC(C)=O [EUPHODENDROPHANE A] | 26.6 µM | 31 µM | 74.7 µM | 155 µM | 7.3 µM | 3 | 19 | 19
8 |  |  |  |  | 30.1 µM | 21.3 µM | 42.7 µM |  |  | C=C1[C@@H](OC(C)=O)[C@@H](OC(=O)c2ccccc2)[C@@H](OC(C)=O)C(C)(C)/C=C/[C@@H](C)C(=O)[C@@]2(O)C[C@H](C)[C@H](OC(=O)C(C)C)[C@@H]2[C@H]1OC(C)=O [EUPHODENDROPHANE D] | 14.6 µM | 11.7 µM | 10.4 µM | 52.6 µM | 14.2 µM |  |  | 

Source: ChEMBL document CHEMBL1821621, “Isolation and biological evaluation of jatrophane diterpenoids from Euphorbia dendroides” (J Nat Prod, 2011)
